Assay results from ChEMBL document CHEMBL4725436, “Gibberellin JRA-003: A Selective Inhibitor of Nuclear Translocation of IKKα” (ACS Med Chem Lett, 2020).

Tests used:
SUD4 = assay: Cytotoxicity against human SU-DHL-4 cells assessed as reduction in cell viability measured after 24 hrs by CellTiter-Glo luminescent assay; format: functional, cell-based; details: SU-DHL-4, 24 h
How it was run: (§1)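 High-throughput viability screen of test agents across a panel of 22 cancerous and noncancerous human cell lines. Viability was read by CellTiter-Glo luminescence.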

[1] = Cytotoxicity against human Hs895SK cells assessed as reduction in cell viability measured after 24 hrs by CellTiter-Glo luminescent assay; format: cell-based; details: Hs 895.Sk; how it was run: as §1
Hs-578T = assay: Cytotoxicity against human Hs-578T cells assessed as reduction in cell viability measured after 24 hrs by CellTiter-Glo luminescent assay; format: functional, cell-based; how it was run: as §1
[2] = Cytotoxicity against human Hs578Bst cells assessed as reduction in cell viability measured after 24 hrs by CellTiter-Glo luminescent assay; format: cell-based; how it was run: as §1
RCK8 = assay: Cytotoxicity against human RC-K8 cells assessed as reduction in cell viability measured after 24 hrs by CellTiter-Glo luminescent assay; format: functional, cell-based; details: RCK8, 24 h; how it was run: as §1
HEK-293T = assay: Cytotoxicity against human HEK293T cells assessed as reduction in cell viability measured after 24 hrs by CellTiter-Glo luminescent assay; format: cell-based; how it was run: as §1
NCI-H446 = assay: Cytotoxicity against human NCI-H446 cells assessed as reduction in cell viability measured after 24 hrs by CellTiter-Glo luminescent assay; format: functional, cell-based; details: NCI-H446, 24 h; how it was run: as §1
HCC1599 = assay: Cytotoxicity against human HCC1599 cells assessed as reduction in cell viability measured after 24 hrs by CellTiter-Glo luminescent assay; format: functional, cell-based; details: HCC1599, 24 h; how it was run: as §1
CA46 = assay: Cytotoxicity against human CA46 cells assessed as reduction in cell viability measured after 24 hrs by CellTiter-Glo luminescent assay; format: functional, cell-based; details: CA46, 24 h; how it was run: as §1
[3] = Inhibition of IKKalpha/IKKbeta in human HEK293T cells transfected with firefly luciferase gene assessed as inhibition of TNF-alpha-stimulated NF-kappaB signalling preincubated for 1 hr followed by TNF alpha stimulation measured after 3 hrs by luciferase reporter gene assay; format: cell-based; details: HEK-293T
How it was run: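 Commercial NF-κB-driven luciferase reporter assay in HEK 293T cells stimulated with TNFα. EC50 was derived from the luminescence readout.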

[4] = Cytotoxicity against human Hs895T cells assessed as reduction in cell viability measured after 24 hrs by CellTiter-Glo luminescent assay; format: functional, cell-based; how it was run: as §1
PSN1 = assay: Cytotoxicity against human PSN1 cells assessed as reduction in cell viability measured after 24 hrs by CellTiter-Glo luminescent assay; format: functional, cell-based; details: PSN1, 24 h; how it was run: as §1
[5] = Cytotoxicity against human Hs888Lu cells assessed as reduction in cell viability measured after 24 hrs by CellTiter-Glo luminescent assay; format: cell-based; how it was run: as §1

Structure (SMILES)	IC50 (SUD4)	IC50 [1]	IC50 (Hs-578T)	IC50 [2]	IC50 (RCK8)	IC50 (HEK-293T)	IC50 (NCI-H446)	IC50 (HCC1599)	IC50 (CA46)	EC50 [3]	IC50 [4]	IC50 (PSN1)	IC50 [5]	EC50 (SUD4)	EC50 [1]	EC50 (Hs-578T)	EC50 (RCK8)	EC50 (NCI-H446)	EC50 (HCC1599)	EC50 (CA46)
COC(=O)/C=C/Oc1ccc2c(c1C)[C@H](C(=O)OC)[C@@]13CC(=O)[C@@](C)(CC[C@@H]21)C3	> 10 µM	> 10 µM	> 10 µM	> 10 µM	> 10 µM	> 10 µM	> 10 µM	> 10 µM	> 10 µM	> 100 µM	> 10 µM	> 10 µM	> 10 µM							
C=C1[C@@H](O)[C@]23C[C@@]1(O)CC[C@H]2[C@@]12C=C[C@H](O)[C@@](C)(C(=O)O1)[C@H]2[C@@H]3C(=O)OC	> 10 µM	> 10 µM	> 10 µM	> 10 µM	> 10 µM	> 10 µM	> 10 µM	> 10 µM	> 10 µM	> 100 µM	> 10 µM	> 10 µM	> 10 µM							
C=C1C[C@]23C[C@@]1(O)CC[C@H]2c1cc(Br)c(O)c(C)c1[C@@H]3C(=O)OC	> 10 µM	> 10 µM	> 10 µM	> 10 µM	> 10 µM	> 10 µM	> 10 µM	> 10 µM	> 10 µM	> 100 µM	> 10 µM	> 10 µM	> 10 µM							
C=C1C[C@]23C[C@@]1(O)CC[C@H]2c1ccc(O/C=C/C(=O)OC)c(C)c1[C@@H]3C(=O)OC	> 10 µM	> 10 µM	> 10 µM	> 10 µM	> 10 µM	> 10 µM	> 10 µM	> 10 µM	> 10 µM	> 100 µM	> 10 µM	> 10 µM	> 10 µM							
COC(=O)[C@H]1c2c(C)cccc2[C@@H]2CC[C@@]3(C)C[C@]21CC3=O	> 10 µM	> 10 µM	> 10 µM	> 10 µM	> 10 µM	> 10 µM	> 10 µM	> 10 µM	> 10 µM	> 100 µM	> 10 µM	> 10 µM	> 10 µM							
COC(=O)[C@H]1c2c(ccc(O)c2C)[C@@H]2CC[C@@]3(C)C[C@]21CC3=O	> 10 µM	> 10 µM	> 10 µM	> 10 µM	> 10 µM	> 10 µM	> 10 µM	> 10 µM	> 10 µM	> 100 µM	> 10 µM	> 10 µM	> 10 µM							
COC(=O)[C@H]1c2c(cc3ccoc3c2C)[C@@H]2CC[C@@]3(C)C[C@]21CC3=O	> 10 µM	> 10 µM	> 10 µM	> 10 µM	> 10 µM	> 10 µM	> 10 µM	> 10 µM	> 10 µM	> 100 µM	> 10 µM	> 10 µM	> 10 µM							
C=C1C(=O)[C@@]2(C)CC[C@@H]3c4cccc(C)c4[C@H](C(=O)OC)[C@@]13C2				> 10 µM		> 10 µM				55 µM	> 10 µM	> 10 µM	> 10 µM	0.69 µM	9.5 µM	4.8 µM	1.9 µM	2.9 µM	1.1 µM	0.46 µM
C=C1C[C@]23C[C@@]1(O)CC[C@H]2c1cc2c(C(=O)OC)coc2c(C)c1[C@@H]3C(=O)OC	> 10 µM	> 10 µM	> 10 µM	> 10 µM	> 10 µM	> 10 µM	> 10 µM	> 10 µM	> 10 µM	> 100 µM	> 10 µM	> 10 µM	> 10 µM							
C=C1C[C@]23C[C@@]1(O)CC[C@H]2c1cc2c(C(=O)O)coc2c(C)c1[C@@H]3C(=O)O	> 10 µM	> 10 µM	> 10 µM	> 10 µM	> 10 µM	> 10 µM	> 10 µM	> 10 µM	> 10 µM	> 100 µM	> 10 µM	> 10 µM	> 10 µM							
